# Measurements from ChEMBL document CHEMBL4665858, “New BODIPYs for photodynamic therapy (PDT): Synthesis and activity on human cancer cell lines” (Bioorg Med Chem, 2020).
# Active and inactive are the calls of the source. The calls are words filed in the database; no cut-off is given here.
# Tests used:
# SK-OV-3 [1] = assay: Induction of apoptosis in human SK-OV-3 cells assessed as increase in apoptotic incubated for 24 hrs by PI staining based flow cytometric analysis; type: functional, cell-based
# HCT-116 [2] = assay: Induction of cell cycle arrest in human HCT116 cells assessed as cell cycle distribution at antiproliferative IC50 preincubated for 24 hrs followed by irradiated with green LED for 2 hrs then incubated in dark for 24 hrs in drug free medium by PI staining based flow cytometric analysis; type: functional
# Method in brief: (§1)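 DNA content measured by PI flow cytometry (575 nm) in linear mode to give cell-cycle phase distribution. Untreated controls; 3 independent experiments.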
# [3] = Drug uptake in human SK-OV-3 cells assessed as intracellular accumulation at 10 uM incubated for 24 hrs spectrophotometric analysis; type: ADME, cell-based; conditions: sk-ov-3, 24 h
# Method in brief: (§2)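 Cells (3 × 10^6 per 75 cm² flask) grown 48 h, then exposed 24 h to BODIPY at 10 µM. Cells trypsinized and lysed in 0.1 M NaOH/1% SDS (5 × 10^6 cells/mL). Absorbance read at λmax; intracellular amount taken from a calibration curve prepared in SDS-lysed cells. 3–5 independent experiments.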
# HCT-116 [4] = assay: Induction of ROS generation in human HCT116 cells at antiproliferative IC50 preincubated for 24 hrs followed by irradiated with green LED for 2 hrs then incubated in dark for 24 hrs in drug free medium by DCFH-DA dye based flow cytometry relative to control; type: functional, cell-based
# SK-OV-3 [5] = assay: Induction of apoptosis in human SK-OV-3 cells assessed as increase in necrotic cells at antiproliferative IC50 preincubated for 24 hrs followed by irradiated with green LED for 2 hrs then incubated in dark for 24 hrs in drug free medium by PI staining based flow cytometric analysis; type: functional, cell-based
# Method in brief: (§3)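 PI-stained cells analyzed by flow cytometry (575 nm); apoptotic fraction taken from the sub-G1 peak in log-mode histograms. Untreated controls; 3–5 independent experiments.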
# HCT-116 [6] = assay: Induction of cell cycle arrest in human HCT116 cells assessed as cell cycle distribution at antiproliferative IC50 incubated for 24 hrs by PI staining based flow cytometric analysis; type: functional
# HCT-116 [7] = assay: Induction of apoptosis in human HCT116 cells assessed as increase in apoptotic incubated for 24 hrs by PI staining based flow cytometric analysis; type: functional, cell-based
# SK-OV-3 [8] = assay: Induction of apoptosis in human SK-OV-3 cells assessed as increase in apoptotic cells at antiproliferative IC50 preincubated for 24 hrs followed by irradiated with green LED for 2 hrs then incubated in dark for 24 hrs in drug free medium by PI staining based flow cytometric analysis; type: functional, cell-based; method in brief: as §3
# MCF7 [9] = assay: Induction of cell cycle arrest in human MCF7 cells assessed as cell cycle distribution at antiproliferative IC50 preincubated for 24 hrs followed by irradiated with green LED for 2 hrs then incubated in dark for 24 hrs in drug free medium by PI staining based flow cytometric analysis; type: functional; method in brief: as §1
# SK-OV-3 [10] = assay: Induction of ROS generation in human SK-OV-3 cells at antiproliferative IC50 preincubated for 24 hrs followed by irradiated with green LED for 2 hrs measured at the end of irradiation in drug free medium by DCFH-DA dye based flow cytometry relative to control
# MCF7 [11] = assay: Induction of cell cycle arrest in human MCF7 cells assessed as cell cycle distribution at antiproliferative IC50 incubated for 24 hrs by PI staining based flow cytometric analysis; type: functional
# MCF7 [12] = assay: Induction of apoptosis in human MCF7 cells assessed as increase in necrotic cells at antiproliferative IC50 preincubated for 24 hrs followed by irradiated with green LED for 2 hrs then incubated in dark for 24 hrs in drug free medium by PI staining based flow cytometric analysis; type: functional, cell-based; method in brief: as §3
# MCF7 [13] = assay: Induction of ROS generation in human MCF7 cells at antiproliferative IC50 preincubated for 24 hrs followed by irradiated with green LED for 2 hrs then incubated in dark for 24 hrs in drug free medium by DCFH-DA dye based flow cytometry relative to control; type: functional, cell-based
# SK-OV-3 [14] = assay: Antimigratory activity against human SK-OV-3 cells assessed as open scratch wound at 2.5 nM preincubated for 24 hrs followed by irradiated with green LED for 2 hrs measured immediately in drug free medium by scratch wound healing based microscopic analysis (Rvb 38.27 +/- 3.02%); type: functional
# [15] = Drug uptake in human HCT116 cells assessed as intracellular accumulation at 10 uM incubated for 24 hrs spectrophotometric analysis; type: ADME, cell-based; conditions: hct-116, 24 h; method in brief: as §2
# SK-OV-3 [16] = assay: Antimigratory activity against human SK-OV-3 cells assessed as open scratch wound at 2.5 nM incubated for 24 hrs by scratch wound healing based microscopic analysis; type: functional, cell-based
# HCT-116 [17] = assay: Induction of cell cycle arrest in human HCT116 cells assessed as accumulation at G1 phase at antiproliferative IC50 preincubated for 24 hrs followed by irradiated with green LED for 2 hrs then incubated in dark for 24 hrs in drug free medium by PI staining based flow cytometric analysis; type: functional; method in brief: as §1
# SK-OV-3 [18] = assay: Antiproliferative activity against human SK-OV-3 cells assessed as reduction in cell viability preincubated for 24 hrs followed by irradiated with green LED for 2 hrs then incubated in dark for 24 hrs in drug free medium by MTT assay; type: functional, cell-based; conditions: SK-OV-3, light or radiation study
# Method in brief: (§4)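 HCT116 and SKOV3 grown in DMEM, MCF7 in RPMI1640, all with 10% FBS. Cells attached 24 h, then exposed 24 h to BODIPY (0.1–200 nM) at 37 °C. Medium replaced by PBS and cells irradiated 2 h with green LED, then held 24 h in the dark in drug-free medium. MTT (2 mg/mL) added for 3 h; DMSO-dissolved formazan read by absorbance. IC50 from dose-response curves; 3–5 independent experiments.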
# SK-OV-3 [19] = assay: Antimigratory activity against human SK-OV-3 cells assessed as open scratch wound at 2.5 nM preincubated for 24 hrs followed by irradiated with green LED for 2 hrs then incubated in dark for 24 hrs in drug free medium by scratch wound healing based microscopic analysis (reference value: 8.68 +/- 0.58%); type: functional
# [20] = Drug uptake in human MCF7 cells assessed as intracellular accumulation at 10 uM incubated for 24 hrs spectrophotometric analysis; type: ADME, cell-based; conditions: mcf7, 24 h; method in brief: as §2
# MCF7 [21] = assay: Induction of apoptosis in human MCF7 cells assessed as increase in apoptotic cells at antiproliferative IC50 preincubated for 24 hrs followed by irradiated with green LED for 2 hrs then incubated in dark for 24 hrs in drug free medium by PI staining based flow cytometric analysis; type: functional, cell-based; method in brief: as §3
# SK-OV-3 [22] = assay: Induction of cell cycle arrest in human SK-OV-3 cells assessed as cell cycle distribution at antiproliferative IC50 incubated for 24 hrs by PI staining based flow cytometric analysis; type: functional
# MCF7 [23] = assay: Induction of apoptosis in human MCF7 cells assessed as increase in apoptotic incubated for 24 hrs by PI staining based flow cytometric analysis; type: functional, cell-based
# SK-OV-3 [24] = assay: Antimigratory activity against human SK-OV-3 cells assessed as open scratch wound at 0.75 nM incubated for 24 hrs by scratch wound healing based microscopic analysis; type: functional, cell-based
# MCF7 [25] = assay: Induction of cell cycle arrest in human MCF7 cells assessed as accumulation at G1 phase at antiproliferative IC50 preincubated for 24 hrs followed by irradiated with green LED for 2 hrs then incubated in dark for 24 hrs in drug free medium by PI staining based flow cytometric analysis; type: functional; method in brief: as §1
# SK-OV-3 [26] = assay: Induction of cell cycle arrest in human SK-OV-3 cells assessed as cell cycle distribution at antiproliferative IC50 preincubated for 24 hrs followed by irradiated with green LED for 2 hrs then incubated in dark for 24 hrs in drug free medium by PI staining based flow cytometric analysis; type: functional; method in brief: as §1
# MCF7 [27] = assay: Antiproliferative activity against human MCF7 cells assessed as reduction in cell viability preincubated for 24 hrs followed by irradiated with green LED for 2 hrs then incubated in dark for 24 hrs in drug free medium by MTT assay; type: functional, cell-based; conditions: MCF7, light or radiation study; method in brief: as §4
# HCT-116 [28] = assay: Antiproliferative activity against human HCT116 cells assessed as reduction in cell viability preincubated for 24 hrs followed by irradiated with green LED for 2 hrs then incubated in dark for 24 hrs in drug free medium by MTT assay; type: functional, cell-based; conditions: HCT-116, light or radiation study; method in brief: as §4
# SK-OV-3 [29] = assay: Antimigratory activity against human SK-OV-3 cells assessed as open scratch wound at 0.75 nM preincubated for 24 hrs followed by irradiated with green LED for 2 hrs then incubated in dark for 24 hrs in drug free medium by scratch wound healing based microscopic analysis (reference value: 8.68 +/- 0.58%); type: functional
# SK-OV-3 [30] = assay: Induction of cell cycle arrest in human SK-OV-3 cells assessed as accumulation at G1 phase at antiproliferative IC50 preincubated for 24 hrs followed by irradiated with green LED for 2 hrs then incubated in dark for 24 hrs in drug free medium by PI staining based flow cytometric analysis; type: functional; method in brief: as §1
# SK-OV-3 [31] = assay: Antimigratory activity against human SK-OV-3 cells assessed as open scratch wound at 0.75 nM preincubated for 24 hrs followed by irradiated with green LED for 2 hrs measured immediately in drug free medium by scratch wound healing based microscopic analysis (Rvb 38.27 +/- 3.02%); type: functional
SMILES,Activity (SK-OV-3 [1]),Activity (HCT-116 [2]),Drug uptake [3],Activity (HCT-116 [4]),Activity (SK-OV-3 [5]),Activity (HCT-116 [6]),Activity (HCT-116 [7]),Activity (SK-OV-3 [8]),Activity (MCF7 [9]),Activity (SK-OV-3 [10]),Activity (MCF7 [11]),Activity (MCF7 [12]),Activity (MCF7 [13]),Drug uptake [15],Activity (SK-OV-3 [16]),Activity (HCT-116 [17]),IC50 (SK-OV-3 [18]) [nM],Drug uptake [20],Activity (MCF7 [21]),Activity (SK-OV-3 [22]),other results
CC1=C(I)C(C)=[N+]2C1=C(c1ccc(OCCCCCCCCBr)cc1)c1c(C)c(I)c(C)n1[B-]2(F)F,inactive,inactive,Active,inactive,Active,inactive,inactive,Active,inactive,Active,inactive,Active,inactive,Active,inactive,inactive,15.6,Active,Active,inactive,Activity (SK-OV-3 [14]): 37.71%; Activity (SK-OV-3 [19]): 13.53%; Activity (MCF7 [23]): inactive; Activity (SK-OV-3 [24]): inactive; Activity (MCF7 [25]): inactive; Activity (SK-OV-3 [26]): inactive; IC50 (MCF7 [27]): 23.1 nM; IC50 (HCT-116 [28]): 11.7 nM
CC1=C(I)C(C)=[N+]2C1=C(c1ccc(OCCCCBr)cc1)c1c(C)c(I)c(C)n1[B-]2(F)F,inactive,inactive,Active,inactive,Active,inactive,inactive,Active,inactive,Active,inactive,Active,inactive,Active,inactive,inactive,3.56,Active,Active,inactive,Activity (SK-OV-3 [29]): 24.81%; Activity (SK-OV-3 [30]): inactive; Activity (SK-OV-3 [31]): 35.19%; Activity (MCF7 [23]): inactive; Activity (SK-OV-3 [24]): inactive; Activity (MCF7 [25]): inactive; Activity (SK-OV-3 [26]): inactive; IC50 (MCF7 [27]): 6.88 nM; IC50 (HCT-116 [28]): 2 nM
